Laboratory results reported in ChEMBL document CHEMBL1135747, “Radiolabeling and in vivo behavior of copper-64-labeled cross-bridged cyclam ligands” (J Med Chem, 2002).
Blank lines part the entries; values can stand above or below the molecule they belong to.

Legend:
[1] = Partition coefficient (logP); type: physicochemical; settings: octanol/water
In short: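 Each ⁶⁴Cu complex was partitioned between octanol and water, shaken 1 h at room temperature, and 100 μL from each phase was counted. Log P is the log of the octanol/water count ratio, averaged over five samples.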

[2] = species: Rattus norvegicus; experiment: Distribution in rat blood after 24 hr postinjection; type: ADME, organism-based; settings: in vivo
In short: (§1)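 ⁶⁴Cu-labeled complexes, at NCA and CA levels, were diluted in saline and injected into mature female Sprague–Dawley rats (180–200 g; n = 4). Each rat received up to 0.2 mL carrying 22 μCi. Rats were sacrificed at set times after injection, including 24 h. Organs were excised, weighed and counted against a weighed, counted standard. Values are %ID/g and %ID/organ ± sd.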

[3] = species: Rattus norvegicus; experiment: Distribution in rat kidney 24 hr postinjection; type: ADME, organism-based; settings: in vivo; in short: as §1
[4] = species: Rattus norvegicus; experiment: Distribution in rat liver after 24 hr postinjection; type: ADME, organism-based; settings: in vivo; in short: as §1

logP [1]: -2.3
Molecule: NC(=O)CCN1CCCN2CCN(CCC(N)=O)CCCN(CC1)CC2

logP [1]: -1.95
Molecule: CCN(CC)C(=O)CN1CCCN2CCN(CCCN(CC(=O)N(CC)CC)CC2)CC1

Biodistribution [2]: 0.23
Biodistribution [3]: 0.097
Biodistribution [4]: 0.7
Molecule: Cu-1,4,8,11tetraaza-Cyclotetradecane-2,10-dione

More lines, now with the values behind:

Molecule: C1CNCCN2CCCNCCN(C1)CC2
logP [1]: -2.11

Molecule: Cu-(4,8,11-Tris-carboxymethyl-1,4,8,11tetraaza-cyclotetradec-1-yl)-acetic acid
Biodistribution [2]: 0.21
Biodistribution [3]: 0.21
Biodistribution [4]: 0.49
